From ChEMBL document CHEMBL1140975, “Synthesis and antimalarial activity of carbamate and amide derivatives of 4-anilinoquinoline” (Eur J Med Chem, 2008)
Activity calls are given as the source filed them. The calls are words filed in the database; no cut-off is given here.

Columns and labels:
Plasmodium falciparum [1] = assay: Antimalarial activity after 24 hrs against chloroquine-resistant Plasmodium falciparum FcB1R/Colombia by [3H]hypoxanthine uptake; type: functional, organism-based
In short: (§1)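 Asynchronous P. falciparum cultures on human erythrocytes (1% parasitaemia, 1% final haematocrit) exposed to serial dilutions of drug for 24 h at 37 °C, then [3H]hypoxanthine added for another 24 h. Cells freeze-thawed, harvested onto glass-fibre filters and scintillation counted. Incorporation compared with drug-free control on the same plate. IC50 taken from concentration-response curve, mean ± SD of independent experiments. DMSO ≤0.1%.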

[2] = Selectivity index, ratio of IC50 for human MRC5 cells to IC50 for chloroquine-resistant Plasmodium falciparum FcB1R/Colombia; type: toxicity, cell-based; conditions: read-out: Ratio CC50/IC50
In short: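 SI is CC50 on MRC-5 over IC50 against FcB1R. MRC-5 cells were seeded at 5000 per well and treated after 24 h with two-fold dilutions in RPMI + 5% FCS (DMSO <0.5%). Incubation was 7 days at 37 °C, 5% CO2. Read-out was MTT, as % reduction of absorbance at 540 nm versus untreated cultures. CC50 is the concentration giving 50% cytotoxicity.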

[3] = Cytotoxicity against human MRC5 cells after 7 days by MTT assay; type: cell-based
In short: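 MRC-5 human embryonic lung cells were seeded at 5000 per well and washed after 24 h. Two-fold drug dilutions were added in RPMI + 5% FCS, with final DMSO below 0.5%. Plates were held at 37 °C in 5% CO₂ for 7 days. MTT absorbance at 540 nm was compared with untreated controls. CC₅₀ is the concentration causing 50% cytotoxicity.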

Plasmodium falciparum [4] = assay: Antimalarial activity against chloroquine-sensitive Plasmodium falciparum THAI/Thailand as [3H]hypoxanthine uptake after 24 hrs by semi-automated micro dilution; type: functional, organism-based; in short: as §1
Plasmodium falciparum [5] = assay: Antimalarial activity after 24 hrs against chloroquine-resistant Plasmodium falciparum K1/Thailand by [3H]hypoxanthine uptake; type: functional, organism-based; in short: as §1
Plasmodium berghei [6] = assay: Antimalarial activity as reduced parasitaemia in Plasmodium berghei ANKA 65 infected Swiss CD1 mice (Mus musculus) at 10 mg/kg/day peroral dose then intraperitoneal dose for 4 days; type: functional; parameters: scale not given: the % may be the effect or the level left; conditions: route oral
In short: (§2)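 Female Swiss CD-1 mice (4 weeks old, 20–25 g), three per group, infected intraperitoneally with about 10⁷ P. berghei ANKA 65-parasitized erythrocytes from an infected donor. The first dose was given orally in 100% DMSO at infection, then intraperitoneally on the following 4 days. Infected DMSO-dosed mice served as controls. Read-outs were parasitaemia reduction at day 4 and excess MST, the % prolongation of mean survival time versus controls.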

Plasmodium berghei [7] = assay: Antimalarial activity as increased mean survival time in Plasmodium berghei ANKA 65 infected Swiss CD1 mice (Mus musculus) at 10 mg/kg peroral dose day 1 with intraperitoneal dose over 4 days; type: functional, organism-based; parameters: dose 10 mg/kg; in short: as §2
Mus musculus = species on record: Mus musculus; assay: Toxicity in Plasmodium berghei ANKA 65 infected Swiss CD1 mice (Mus musculus); type: organism-based; conditions: in vivo
Plasmodium berghei [8] = assay: Antimalarial activity as reduced parasitaemia in Plasmodium berghei ANKA 65 infected Swiss CD1 mice (Mus musculus) at 40 mg/kg/day peroral dose then intraperitoneal for 4 days; type: functional; parameters: scale not given: the % may be the effect or the level left; conditions: route oral; in short: as §2
Plasmodium berghei [9] = assay: Antimalarial activity as increased MST in Plasmodium berghei ANKA 65 infected Swiss CD1 mice (Mus musculus) at 40 mg/kg peroral dose day 1 followed by intraperitoneal dose for 4 days; type: functional
In short: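 Female Swiss CD-1 mice, four weeks old, 20-25 g, three per group. Infected ip with about 10^7 P. berghei ANKA 65 parasitized erythrocytes from a donor mouse. Dosed orally at 40 mg/kg in 100% DMSO at infection, then ip for the following 4 days. Controls were infected DMSO-dosed mice. Excess MST is the percent prolongation of mean survival time over controls.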

SMILES | IC50 (Plasmodium falciparum [1]) | selectivity ratio [2] | CC50 at 168 h [3] | also measured
O=C(CN1CCCCC1)Nc1cc(Nc2ccnc3cc(Cl)ccc23)cc(C(=O)N2CCCCC2)c1 | 286 nM | > 112 | > 32000 nM | 
O=C(CN1CCCCC1)Nc1cc(COC(=O)CN2CCCCC2)cc(Nc2ccnc3cc(Cl)ccc23)c1 |  | 231 |  | 
CN(C)CCN(C)C(=O)c1cc(NC(=O)CN2CCCCC2)cc(Nc2ccnc3cc(Cl)ccc23)c1 | 18.8 nM | 851 | 16000 nM | 
O=C(CN1CCCCC1)Nc1cc(COC(=O)CCCCCN2CCCCC2)cc(Nc2ccnc3cc(Cl)ccc23)c1 |  | 456 |  | 
CCN(CC)Cc1cc(Nc2ccnc3cc(Cl)ccc23)ccc1O.Cl | 4.8 nM | 2500 | 12000 nM | IC50 (Plasmodium falciparum [4]): 4.6 nM; IC50 (Plasmodium falciparum [5]): 9.4 nM; Activity (Plasmodium berghei [6]): 100%; Activity (Plasmodium berghei [7]): Active; Activity (Mus musculus): Non-toxic
O=C(CN1CCCCC1)Nc1cc(Nc2ccnc3cc(Cl)ccc23)cc(C(=O)N2CCOCC2)c1 | 108 nM | > 298 | > 32000 nM | 
CCN(CC)CCCNC(=O)OCc1cc(NC(=O)CN2CCCCC2)cc(Nc2ccnc3cc(Cl)ccc23)c1 | 14.5 nM | 434 | 6300 nM | 
O=C(CN1CCCCC1)Nc1cc(COC(=O)NCCN2CCOCC2)cc(Nc2ccnc3cc(Cl)ccc23)c1 | 48.3 nM | > 259 | > 12500 nM | IC50 (Plasmodium falciparum [4]): 38.6 nM; IC50 (Plasmodium falciparum [5]): 19.4 nM
O=C(CN1CCCCC1)Nc1cc(Nc2ccnc3cc(Cl)ccc23)cc(C(=O)N2CCN(c3ccccc3)CC2)c1 | 151 nM | 106 | 16000 nM | 
O=C(CN1CCCCC1)Nc1cc(CNCCN2CCOCC2)cc(Nc2ccnc3cc(Cl)ccc23)c1 | 7.9 nM | 406 |  | Activity (Plasmodium berghei [8]): 100%; Activity (Plasmodium berghei [9]): Active; Activity (Mus musculus): Non-toxic
CN(C)CCCNC(=O)c1cc(NC(=O)CN2CCCCC2)cc(Nc2ccnc3cc(Cl)ccc23)c1 | 181 nM | > 177 | > 32000 nM | 
CN(C)CCNC(=O)c1cc(NC(=O)CN2CCCCC2)cc(Nc2ccnc3cc(Cl)ccc23)c1 | 31.4 nM | 478 | 15000 nM | 
CN(C)CCNCc1cc(NC(=O)CN2CCCCC2)cc(Nc2ccnc3cc(Cl)ccc23)c1 |  | 1150 |  | 
O=C(CN1CCCCC1)Nc1cc(COC(=O)NCCN2CCCCC2)cc(Nc2ccnc3cc(Cl)ccc23)c1 | 11.2 nM | 1120 | 12500 nM | IC50 (Plasmodium falciparum [4]): 19.4 nM; IC50 (Plasmodium falciparum [5]): 9.7 nM; Activity (Plasmodium berghei [8]): 100%; Activity (Plasmodium berghei [9]; route oral): 50%; Activity (Mus musculus): Non-toxic
O=C(CN1CCCCC1)Nc1cc(Nc2ccnc3cc(Cl)ccc23)cc(C(=O)NCCN2CCOCC2)c1 | 58.6 nM | > 546 | > 32000 nM | 
CN(C)CCNC(=O)OCc1cc(NC(=O)CN2CCCCC2)cc(Nc2ccnc3cc(Cl)ccc23)c1 | 10.2 nM | 304 | 3100 nM | 

SMILES | IC50 (Plasmodium falciparum [1]) | selectivity ratio [2] | CC50 at 168 h [3] | also measured
O=C(CN1CCCCC1)Nc1cc(COC(=O)CCCCN2CCOCC2)cc(Nc2ccnc3cc(Cl)ccc23)c1 |  | 887 |  | Activity (Plasmodium berghei [8]): 99.8%; Activity (Plasmodium berghei [9]; route oral): 73%; Activity (Mus musculus): Non-toxic
O=C(CN1CCCCC1)Nc1cc(CNCCN2CCCCC2)cc(Nc2ccnc3cc(Cl)ccc23)c1 | 6.6 nM | 648 |  | 
CCN(CC)CCCC(C)Nc1ccnc2cc(Cl)ccc12 (stereo unspecified) [CHLOROQUINE] |  |  | 50000 nM | Activity (Plasmodium berghei [6]): 100%; Activity (Plasmodium berghei [7]): Active; Activity (Mus musculus): Non-toxic
CN(C)CCCNCc1cc(NC(=O)CN2CCCCC2)cc(Nc2ccnc3cc(Cl)ccc23)c1 |  | 174 |  | 
O=C(CN1CCCCC1)Nc1cc(Nc2ccnc3cc(Cl)ccc23)cc(C(=O)O)c1 | > 1000 nM |  | > 32000 nM | 
O=C(CN1CCCCC1)Nc1cc(COC(=O)NCc2ccccc2)cc(Nc2ccnc3cc(Cl)ccc23)c1 | 36 nM | > 347 | > 12500 nM | 
O=C(CN1CCCCC1)Nc1cc(Nc2ccnc3cc(Cl)ccc23)cc(C(=O)N2CCN(Cc3ccccc3)CC2)c1 | 50.6 nM | 296 | 15000 nM | 
O=C(CN1CCCCC1)Nc1cc(Nc2ccnc3cc(Cl)ccc23)cc(C(=O)NCCN2CCCC2)c1 | 16.6 nM | 1024 | 17000 nM | 
O=C(CN1CCCCC1)Nc1cc(COC(=O)CCN2CCCCC2)cc(Nc2ccnc3cc(Cl)ccc23)c1 |  | 158 |  | 
O=C(CN1CCCCC1)Nc1cc(CO)cc(Nc2ccnc3cc(Cl)ccc23)c1 |  | 281 | 12500 nM | Activity (Plasmodium berghei [8]): 100%; Activity (Plasmodium berghei [9]; route oral): 110%; Activity (Mus musculus): Non-toxic
O=C(CN1CCCCC1)Nc1cc(CNCCN2CCCC2)cc(Nc2ccnc3cc(Cl)ccc23)c1 |  | 182 |  | 
CN1CCN(C(=O)c2cc(NC(=O)CN3CCCCC3)cc(Nc3ccnc4cc(Cl)ccc34)c2)CC1 | 19.2 nM | 833 | 16000 nM | IC50 (Plasmodium falciparum [4]): 38.4 nM; IC50 (Plasmodium falciparum [5]): 51.2 nM; Activity (Plasmodium berghei [8]): 99.96%; Activity (Plasmodium berghei [9]; route oral): 150%; Activity (Mus musculus): Non-toxic
O=C(CN1CCCCC1)Nc1cc(COC(=O)CCCCN2CCCCC2)cc(Nc2ccnc3cc(Cl)ccc23)c1 |  | 806 |  | 
CN1CCN(CCCNC(=O)OCc2cc(NC(=O)CN3CCCCC3)cc(Nc3ccnc4cc(Cl)ccc34)c2)CC1 |  |  | 6300 nM | 
CCN(CC)CCCCC(=O)OCc1cc(NC(=O)CN2CCCCC2)cc(Nc2ccnc3cc(Cl)ccc23)c1 |  | 89 |  | 
